# Calls of active or inactive are those of the source. The calls are words filed in the database; no cut-off is given here.
# Legend:
# Bacillus subtilis = assay: Antimicrobial activity against Bacillus subtilis DSM 10 by serial dilution method; format: functional
# Procedure, shortened: (§1)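 MIC by serial dilution (150 μL) in 96-well tissue-culture plates; 20 μL aliquots of compound at 1 mg/mL tested; methanol as negative control.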
# Wickerhamomyces anomalus = assay: Antimicrobial activity against Wickerhamomyces anomalus DSM 6766 by serial dilution method; format: functional, organism-based; procedure, shortened: as §1
# Candida albicans = assay: Antimicrobial activity against Candida albicans DSM 1665 by serial dilution method; format: functional, organism-based; procedure, shortened: as §1
# Escherichia coli [1] = assay: Antimicrobial activity against Escherichia coli TolC by serial dilution method; format: functional; procedure, shortened: as §1
# Escherichia coli [2] = assay: Antimicrobial activity against Escherichia coli DSM 1116 by serial dilution method; format: functional, organism-based; procedure, shortened: as §1
# Mucor hiemalis = assay: Antimicrobial activity against Mucor hiemalis DSM 2656 by serial dilution method; format: functional; procedure, shortened: as §1
# Micrococcus luteus = assay: Antimicrobial activity against Micrococcus luteus DSM 1790 by serial dilution method; format: functional; procedure, shortened: as §1
# Pseudomonas aeruginosa = assay: Antimicrobial activity against Pseudomonas aeruginosa PA14 by serial dilution method; format: functional; procedure, shortened: as §1
# L929 = assay: Cytotoxicity against mouse L929 cells; format: cell-based
# Procedure, shortened: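 Mouse fibroblast L929 cells exposed to 3.0 μL of each compound; MIC determined by serial dilution (60 μL) in 96-well tissue-culture plates.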
# Staphylococcus aureus = assay: Antimicrobial activity against Staphylococcus aureus Newman by serial dilution method; format: functional; procedure, shortened: as §1
# [3] = test system: Mycolicibacterium smegmatis; assay: Antimicrobial activity against Mycobacterium smegmatis ATCC 700084 by serial dilution method; format: functional, organism-based; procedure, shortened: as §1
# [4] = Mus musculus, L929, read-out: IC50
MIC (Bacillus subtilis),MIC (Wickerhamomyces anomalus),MIC (Candida albicans),MIC (Escherichia coli [1]),MIC (Escherichia coli [2]),MIC (Mucor hiemalis),MIC (Micrococcus luteus),MIC (Pseudomonas aeruginosa),MIC (Staphylococcus aureus),MIC [3],Compound,IC50 (L929; l929),IC50 (L929; [4])
inactive,inactive,inactive,inactive,inactive,inactive,inactive,inactive,inactive,inactive,C=C1c2[nH]c3ccccc3c2C[C@@H](O)[C@@]1(C)O,Not Active,–
16.6 µg/mL,inactive,inactive,67 µg/mL,inactive,inactive,33.3 µg/mL,inactive,33.3 µg/mL,inactive,Cc1c(O)cc2c([nH]c3ccccc32)c1C,–,85.2 µM
inactive,inactive,inactive,inactive,inactive,inactive,inactive,inactive,inactive,inactive,Cc1ccc2c([nH]c3ccccc32)c1C=O,Not Active,–
16.6 µg/mL,inactive,inactive,33.3 µg/mL,inactive,67 µg/mL,16.6 µg/mL,inactive,16.6 µg/mL,inactive,Cc1c(O)c(-c2c(O)c(C)c(C)c3[nH]c4ccccc4c23)c2c([nH]c3ccccc32)c1C,–,4.99 µM
inactive,inactive,inactive,inactive,inactive,inactive,inactive,inactive,inactive,inactive,C[C@@]1(O)C(=O)C(=O)c2c([nH]c3ccccc23)[C@@]1(C)O,Not Active,–
inactive,inactive,inactive,inactive,inactive,inactive,inactive,inactive,inactive,inactive,C[C@@]1(O)C(=O)[C@H]([C@H]2C(=O)[C@@](C)(O)[C@](C)(O)c3[nH]c4ccccc4c32)c2c([nH]c3ccccc23)[C@@]1(C)O,Not Active,–
inactive,inactive,inactive,inactive,inactive,inactive,inactive,inactive,inactive,inactive,C[C@@]1(O)C(=O)Cc2c([nH]c3ccccc23)[C@@]1(C)O,Not Active,–
8.3 µg/mL,inactive,inactive,inactive,inactive,inactive,16.6 µg/mL,inactive,16.6 µg/mL,inactive,CO[C@]1(C)c2[nH]c3ccccc3c2C(=O)C(=O)[C@@]1(C)O,–,76.8 µM
inactive,inactive,inactive,inactive,inactive,inactive,inactive,inactive,inactive,inactive,CO[C@]1(C)c2[nH]c3ccccc3c2CC(=O)[C@@]1(C)O,Not Active,–

# Source: ChEMBL document CHEMBL3797058, “Sorazolons, Carbazole Alkaloids from Sorangium cellulosum Strain Soce375” (J Nat Prod, 2016)
